Activity calls are given as the source filed them.
Key:
[1] = system: THP-1; assay: Inhibition of FSL-1-induced increase in phagocytosis of FITC-conjugated Escherichia coli K12 in human THP1 cells assessed as reduction in number of phagocytosing bacteria to total number of cells after 1 hr by CLSM; assay type: functional, cell-based
Outline: (§1)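 THP-1 cells (1 × 10⁶/ml) were held 24 h with or without 100 nM FSL-1, washed, then given 100 μM resveratrol or 0.1% DMSO for 1 h. Heat-killed FITC-E. coli (1:100) was added for 1 h, cells were stained with concanavalin A, fixed in 3% paraformaldehyde and imaged by confocal microscopy. Readouts: particles per cell among 3,500 cells; % cells with bacteria per field (>100 cells), 25 fields.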

[2] = system: RAW264.7; assay: Inhibition of FSL-1-induced increase in phagocytosis of FITC-conjugated Staphylococcus aureus 209P in mouse RAW264.7 cells using trypan blue staining after 20 mins by flow cytometry; assay type: functional, cell-based
Outline: (§2)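 THP-1 or RAW264.7 cells (1 × 10⁶/ml) were pretreated 24 h with FSL-1 (0, 1, 10, 100 nM), washed, then given resveratrol (10, 50, 100 μM) for 1 h serum-free. Heat-killed FITC-E. coli (1:10) or FITC-S. aureus (1:100) followed. Surface fluorescence was quenched with 0.2% trypan blue and cells fixed in 1% paraformaldehyde. Flow cytometry mean fluorescence intensity, triplicates.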

[3] = system: RAW264.7; assay: Inhibition of phagocytosis of FITC-conjugated Escherichia coli K12 in mouse RAW264.7 cells using trypan blue staining after 20 mins by flow cytometry; assay type: functional, cell-based
Outline: (§3)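 Serum-free THP-1 or RAW264.7 cells were treated 1 h with resveratrol, then incubated 0, 20, 40, 60 or 80 min with heat-killed FITC-E. coli at 1:100 cell:bacterium. Outer fluorescence was quenched with 0.2% trypan blue and cells fixed in 1% paraformaldehyde. Internalized fluorescence was read as flow cytometry MFI; mean and SD of triplicates.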

[4] = system: THP-1; assay: Inhibition of FSL-1-induced increase in phagocytosis of FITC-conjugated Escherichia coli K12 in human THP1 cells assessed as reduction in number of cells phagocytosing bacteria per cell after 1 hr by CLSM; assay type: functional, cell-based; outline: as §1
[5] = system: HEK293; assay: Inhibition of phagocytosis of heat killed FITC-conjugated Escherichia coli K12 in HEK293 at 100 uM by after 1 hr; assay type: functional, cell-based; settings: Homo sapiens
Outline: (§4)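 293/DC-SIGN cells (5 × 10⁵/ml) were plated the day before, washed and treated 1 h with resveratrol. Heat-killed FITC-E. coli or S. aureus were added for 1 h at various cell:bacterium ratios. Trypan blue (0.2%) quenched surface fluorescence and 1% paraformaldehyde fixed the cells. Flow cytometry MFI, triplicates.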

[6] = system: THP-1; assay: Inhibition of phagocytosis of FITC-conjugated Staphylococcus aureus 209P in human THP1 cells using trypan blue staining after 80 mins by flow cytometry; assay type: functional, cell-based
[7] = system: RAW264.7; assay: Inhibition of phagocytosis of FITC-conjugated Staphylococcus aureus 209P in mouse RAW264.7 cells using trypan blue staining after 60 mins by flow cytometry; assay type: functional, cell-based
[8] = system: RAW264.7; assay: Inhibition of phagocytosis of FITC-conjugated Staphylococcus aureus 209P in mouse RAW264.7 cells using trypan blue staining after 20 mins by flow cytometry; assay type: functional, cell-based
[9] = system: THP-1; assay: Inhibition of phagocytosis of FITC-conjugated Staphylococcus aureus 209P in human THP1 cells using trypan blue staining after 60 mins by flow cytometry; assay type: functional, cell-based
[10] = system: HEK293; assay: Inhibition of heat killed Escherichia coli K12-induced NF-kappaB activation in HEK293 cells expressing TLR2 pretreated for 1 hr before 6 hrs heat killed bacterial stimulation by luciferase reporter gene assay; assay type: cell-based; settings: Homo sapiens
Outline: (§5)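 293/TLR2 cells (1 × 10⁵/well) were transfected with 50 ng pNF-κB-Luc, 5 ng pRL-TK and 445 ng pcDNA3. After 24 h they were pretreated 1 h with resveratrol, then stimulated 6 h serum-free with FSL-1 (1, 10, 100 nM) or heat-killed E. coli or S. aureus (1:1, 1:10, 1:100). Dual luciferase readout, triplicates.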

[11] = system: THP-1; assay: Inhibition of FSL-1-induced increase in phagocytosis of FITC-conjugated Staphylococcus aureus 209P in human THP1 cells using trypan blue staining after 20 mins by flow cytometry; assay type: functional, cell-based; outline: as §2
[12] = system: THP-1; assay: Inhibition of phagocytosis of FITC-conjugated Staphylococcus aureus 209P in human THP1 cells using trypan blue staining after 40 mins by flow cytometry; assay type: functional, cell-based
[13] = system: RAW264.7; assay: Inhibition of heat killed Staphylococcus aureus 209P-induced TNF alpha production in mouse RAW264.7 cells at 1 to 100 uM after 6 hrs by ELISA; assay type: functional, cell-based
Outline: (§6)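 THP-1 or RAW264.7 cells (1 × 10⁶/well, 16 h) were washed and pretreated 1 h with resveratrol. Serum-free stimulation with heat-killed E. coli or S. aureus at 1:100 followed for 0, 2, 4 or 6 h. TNF-α in supernatants (400 × g spin) was measured by ELISA: human kit for THP-1, mouse kit for RAW264.7. Triplicates.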

[14] = system: THP-1; assay: Inhibition of phagocytosis of FITC-conjugated Escherichia coli K12 in human THP1 cells using trypan blue staining after 80 mins by flow cytometry; assay type: functional, cell-based; outline: as §3
[15] = system: HEK293; assay: Inhibition of heat killed Staphylococcus aureus 209P-induced NF-kappaB activation in HEK293 cells expressing TLR2 pretreated for 1 hr before 6 hrs heat killed bacterial stimulation by luciferase reporter gene assay; assay type: cell-based; settings: Homo sapiens; outline: as §5
[16] = system: THP-1; assay: Inhibition of phagocytosis of FITC-conjugated Staphylococcus aureus 209P in human THP1 cells assessed as reduction in ratio of number of bacterial cells to phagocytes using trypan blue staining by flow cytometry; assay type: functional, cell-based
Outline: (§7)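 THP-1 or RAW264.7 cells received resveratrol for 1 h serum-free, then a range of doses of heat-killed FITC-E. coli or FITC-S. aureus. Trypan blue (0.2%) quenched bound bacteria and 1% paraformaldehyde fixed the cells. Flow cytometry MFI of internalized bacteria was plotted against bacterial dose; triplicates.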

[17] = system: RAW264.7; assay: Inhibition of phagocytosis of FITC-conjugated Staphylococcus aureus 209P in mouse RAW264.7 cells assessed as reduction in ratio of number of bacterial cells to phagocytes using trypan blue staining by flow cytometry; assay type: functional, cell-based; outline: as §7
[18] = system: THP-1; assay: Inhibition of FSL1-induced upregulation of dectin-1 mRNA expression in human THP1 cells at 100 uM after 1 hr by RT-PCR; assay type: functional, cell-based
Outline: (§8)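 Serum-free THP-1 cells primed 24 h with 100 nM FSL-1 were given 100 μM resveratrol or 0.1% DMSO for 1 h. Total RNA from 5 × 10⁶ cells was reverse-transcribed with oligo(dT) and PCR-amplified for MSR1, CD36, DC-SIGN and Dectin-1 (30 cycles) with β-actin as reference (25 cycles). Products were resolved on 3% agarose with ethidium bromide.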

[19] = system: HEK293; assay: Inhibition of phagocytosis of heat killed FITC-conjugated Staphylococcus aureus 209P in HEK293 at 100 uM after 1 hr; assay type: functional, cell-based; settings: Homo sapiens; outline: as §4
[20] = system: RAW264.7; assay: Inhibition of phagocytosis of FITC-conjugated Staphylococcus aureus 209P in mouse RAW264.7 cells using trypan blue staining after 80 mins by flow cytometry; assay type: functional, cell-based
[21] = system: THP-1; assay: Inhibition of phagocytosis of FITC-conjugated Staphylococcus aureus 209P in human THP1 cells using trypan blue staining after 20 mins by flow cytometry; assay type: functional, cell-based
[22] = system: THP-1; assay: Inhibition of heat killed Staphylococcus aureus 209P-induced TNF alpha production in human THP1 cells at 1 to 100 uM after 6 hrs by ELISA; assay type: functional, cell-based; outline: as §6
[23] = system: RAW264.7; assay: Inhibition of phagocytosis of FITC-conjugated Escherichia coli K12 in mouse RAW264.7 cells using trypan blue staining after 40 mins by flow cytometry; assay type: functional, cell-based; outline: as §3
[24] = system: THP-1; assay: Inhibition of FSL-1-induced increase in phagocytosis of FITC-conjugated Escherichia coli K12 in human THP1 cells using trypan blue staining after 20 mins by flow cytometry; assay type: functional, cell-based; outline: as §2
[25] = system: HEK293; assay: Inhibition of heat killed Staphylococcus aureus 209P-induced nuclear translocation of p65 element of NF-kappaB in HEK293 cells expressing TLR2 at 100 uM pretreated for 1 hr before 6 hrs heat killed bacterial stimulation by immunostaining method; assay type: cell-based; settings: Homo sapiens
Outline: (§9)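 293/TLR2 cells on poly-L-lysine coverslips were given 100 μM resveratrol or 0.1% DMSO for 1 h, then heat-killed E. coli or S. aureus (1:100) for 6 h. Cells were fixed in methanol at −20°C for 5 min and stained with rabbit anti-p65 pAb (1 μg/ml, 45 min RT), then Alexa 594 anti-rabbit IgG. Nuclear p65 was viewed by confocal microscopy.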

[26] = system: THP-1; assay: Inhibition of FSL1-induced upregulation of MSR1 mRNA expression in human THP1 cells at 100 uM after 1 hr by RT-PCR; assay type: functional, cell-based; outline: as §8
[27] = system: THP-1; assay: Inhibition of phagocytosis of FITC-conjugated Escherichia coli K12 in human THP1 cells using trypan blue staining after 40 mins by flow cytometry; assay type: functional, cell-based; outline: as §3
[28] = system: RAW264.7; assay: Inhibition of heat killed Escherichia coli K12-induced TNF alpha production in mouse RAW264.7 cells at 1 to 100 uM after 6 hrs by ELISA; assay type: functional, cell-based; outline: as §6
[29] = system: RAW264.7; assay: Inhibition of phagocytosis of FITC-conjugated Escherichia coli K12 in mouse RAW264.7 cells using trypan blue staining after 80 mins by flow cytometry; assay type: functional, cell-based; outline: as §3
[30] = system: HEK293; assay: Inhibition of heat killed Escherichia coli K12-induced nuclear translocation of p65 element of NF-kappaB in HEK293 cells expressing TLR2 at 100 uM pretreated for 1 hr before 6 hrs heat killed bacterial stimulation by immunostaining method; assay type: cell-based; settings: Homo sapiens; outline: as §9
[31] = system: THP-1; assay: Inhibition of phagocytosis of FITC-conjugated Escherichia coli K12 in human THP1 cells using trypan blue staining after 20 mins by flow cytometry; assay type: functional, cell-based; outline: as §3
[32] = system: RAW264.7; assay: Inhibition of phagocytosis of FITC-conjugated Escherichia coli K12 in mouse RAW264.7 cells using trypan blue staining after 60 mins by flow cytometry; assay type: functional, cell-based; outline: as §3
[33] = system: RAW264.7; assay: Inhibition of phagocytosis of FITC-conjugated Staphylococcus aureus 209P in mouse RAW264.7 cells using trypan blue staining after 40 mins by flow cytometry; assay type: functional, cell-based
[34] = system: THP-1; assay: Inhibition of FSL1-induced upregulation of DC-SIGN mRNA expression in human THP1 cells at 100 uM after 1 hr by RT-PCR; assay type: functional, cell-based; outline: as §8
[35] = system: RAW264.7; assay: Inhibition of phagocytosis of FITC-conjugated Escherichia coli K12 in mouse RAW264.7 cells assessed as reduction in ratio of number of bacterial cells to phagocytes using trypan blue staining by flow cytometry; assay type: functional, cell-based; outline: as §7
[36] = system: THP-1; assay: Inhibition of phagocytosis of FITC-conjugated Escherichia coli K12 in human THP1 cells assessed as reduction in ratio of number of bacterial cells to phagocytes using trypan blue staining by flow cytometry; assay type: functional, cell-based; outline: as §7
[37] = system: THP-1; assay: Inhibition of heat killed Escherichia coli K12-induced TNF alpha production in human THP1 cells at 1 to 100 uM after 6 hrs by ELISA; assay type: functional, cell-based; outline: as §6
[38] = system: RAW264.7; assay: Inhibition of FSL-1-induced increase in phagocytosis of FITC-conjugated Escherichia coli K12 in mouse RAW264.7 cells using trypan blue staining after 20 mins by flow cytometry; assay type: functional, cell-based; outline: as §2
[39] = system: HEK293; assay: Inhibition of DC-SIGN expression in HEK293 cells expressing DC-SIGN at 100 uM by Western blot analysis; assay type: functional, cell-based; settings: Homo sapiens
Outline: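 293/DC-SIGN cells (1 × 10⁷ per 10-cm dish, DMEM complete medium, 16 h) were washed and exposed to 100 μM resveratrol for 0, 30, 60, 90 or 120 min. Lysates in SDS sample buffer with protease inhibitors were boiled and run on 10% SDS-PAGE, then blotted to nitrocellulose. Probes were anti-DC-SIGN or anti-β-actin mAb (4°C overnight), then HRP anti-mouse IgG.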

[40] = system: THP-1; assay: Inhibition of FSL1-induced upregulation of CD36 mRNA expression in human THP1 cells at 100 uM after 1 hr by RT-PCR; assay type: functional, cell-based; outline: as §8
[41] = system: THP-1; assay: Inhibition of phagocytosis of FITC-conjugated Escherichia coli K12 in human THP1 cells using trypan blue staining after 60 mins by flow cytometry; assay type: functional, cell-based; outline: as §3
[42] = system: HEK293; assay: Inhibition of FSL1-induced NF-kappaB activation in HEK293 cells expressing TLR2 pretreated for 1 hr before 6 hrs-FSL1 stimulation by luciferase reporter gene assay; assay type: cell-based; settings: Homo sapiens; outline: as §5

Measured: Activity

Oc1ccc(/C=C/c2cc(O)cc(O)c2)cc1
active: [1] | [2] Dose-dependent effect | [3] Dose-dependent effect | [4] | [5] Dose-dependent effect | [6] Dose-dependent effect | [7] Dose-dependent effect | [8] Dose-dependent effect | [9] Dose-dependent effect | [10] | [11] Dose-dependent effect | [12] Dose-dependent effect | [13] | [14] Dose-dependent effect | [15] | [16] | [17] | [18] | [19] Dose-dependent effect | [20] Dose-dependent effect | [21] Dose-dependent effect | [22] | [23] Dose-dependent effect | [24] Dose-dependent effect | [25] | [26] | [27] Dose-dependent effect | [28] | [29] Dose-dependent effect | [30] | [31] Dose-dependent effect | [32] Dose-dependent effect | [33] Dose-dependent effect | [34] | [35] | [36] | [37] | [38] Dose-dependent effect | [39] | [40] | [41] Dose-dependent effect | [42] Dose-dependent effect
